Source: ChEMBL document CHEMBL1275402, “Virtual screening to identify novel antagonists for the G protein-coupled NK3 receptor” (J Med Chem, 2010)

Biological target: T1, Neuromedin-K receptor (Homo sapiens, UniProt P29371)
T1 sequence (P29371 whole entry): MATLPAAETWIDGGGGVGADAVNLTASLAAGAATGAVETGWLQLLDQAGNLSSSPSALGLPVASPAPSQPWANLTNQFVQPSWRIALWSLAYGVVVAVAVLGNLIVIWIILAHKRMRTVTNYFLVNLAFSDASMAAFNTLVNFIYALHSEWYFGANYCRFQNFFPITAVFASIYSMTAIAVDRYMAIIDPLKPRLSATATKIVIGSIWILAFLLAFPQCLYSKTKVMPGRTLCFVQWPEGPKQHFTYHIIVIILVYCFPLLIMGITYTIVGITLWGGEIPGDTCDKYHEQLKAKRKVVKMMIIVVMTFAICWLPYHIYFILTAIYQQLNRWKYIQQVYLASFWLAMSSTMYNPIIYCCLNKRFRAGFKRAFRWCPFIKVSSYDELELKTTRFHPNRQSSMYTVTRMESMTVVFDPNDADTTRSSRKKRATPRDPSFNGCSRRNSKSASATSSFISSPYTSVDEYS
Assay: Antagonist activity against human NK3 receptor expressed in CHO cells assessed as inhibition of senktide-induced increase of intracellular calcium level after 10 mins by fluorescent plate-reader analysis relative to control
Details: not given

Structure (SMILES) | IC50
CC(NC(=O)c1cc(-c2ccccc2)nc2ccccc12)c1ccccc1 (configuration not stated) | 2200 nM
CCC(NC(=O)c1cc(-c2ccccc2)nc2ccccc12)c1ccccn1 (configuration not stated) | 900 nM

Biological target: T1, Neuromedin-K receptor
Assay: biochemical
Details: not given

Structure (SMILES) | Ki | IC50
CCCC(NC(=O)c1cc(-c2ccccc2)nc2ccccc12)c1ccccc1 (configuration not stated) | 50.1 nM | –
CCC(NC(=O)c1c(-c2ccccc2)c(-c2ccccc2)nc2ccccc12)c1ccccc1 (configuration not stated) | 50.1 nM | –
Nc1c(-c2ccccc2)nc2ccccc2c1C(=O)NC(c1ccccc1)C1CC1 (configuration not stated) | 5.01 nM | –
Nc1c(-c2ccccc2)nc2ccccc2c1C(=O)NC(c1cccc(F)c1)C1CC1 (configuration not stated) | 3.16 nM | –
CC(NC(=O)c1cc(-c2ccccc2)nc2ccccc12)c1ccccc1 (configuration not stated) | 251 nM | 33.5 nM
O=C(NC(c1ccccc1)C(F)(F)F)c1cc(-c2ccccc2)nc2ccccc12 (configuration not stated) | 501 nM | –
CCCc1c(-c2ccccc2)nc2ccccc2c1C(=O)NC(CC)c1ccccc1 (configuration not stated) | 12.6 nM | –
Nc1c(-c2cccc(F)c2)nc2ccccc2c1C(=O)NC(c1ccccc1)C1CC1 (configuration not stated) | 10 nM | –
CN(C)C(=O)C(NC(=O)c1cc(-c2ccccc2)nc2ccccc12)c1ccccc1 (configuration not stated) | 501 nM | –
CCC(NC(=O)c1c(N)c(-c2cccc(F)c2)nc2ccccc12)c1ccccc1 (configuration not stated) | 3.98 nM | –
CCCCC(NC(=O)c1cc(-c2ccccc2)cc2ccccc12)c1ccccc1 (configuration not stated) | 158 nM | –
NC(=O)C(NC(=O)c1cc(-c2ccccc2)nc2ccccc12)c1ccccc1 (configuration not stated) | 1000 nM | –
CNC(=O)C(NC(=O)c1cc(-c2ccccc2)nc2ccccc12)c1ccccc1 (configuration not stated) | 501 nM | –
CCC(NC(=O)c1c(N)c(-c2ccc(F)cc2)nc2ccccc12)c1ccccc1 (configuration not stated) | 7.94 nM | –
O=C(NC(Cc1ccccc1)c1ccccc1)c1cc(-c2ccccc2)nc2ccccc12 (configuration not stated) | 3160 nM | –
COC(=O)CC(NC(=O)c1cc(-c2ccccc2)nc2ccccc12)c1ccccc1 (configuration not stated) | 1000 nM | –
CCC(NC(=O)c1cc(-c2ccccc2)nc2ccccc12)c1ccccn1 (configuration not stated) | – | 5.2 nM
CCCCc1c(-c2ccccc2)nc2ccccc2c1C(=O)NC(CC)c1ccccc1 (configuration not stated) | 15.8 nM | –
CC(=O)C(NC(=O)c1cc(-c2ccccc2)nc2ccccc12)c1ccccc1 (configuration not stated) | 25.1 nM | –
CCCCCCCC(NC(=O)c1cc(-c2ccccc2)nc2ccccc12)c1ccccc1 (configuration not stated) | 5010 nM | –
Nc1c(-c2cccc(F)c2)nc2ccccc2c1C(=O)NC(c1cccc(F)c1)C1CC1 (configuration not stated) | 6.31 nM | –
Nc1c(-c2ccccc2)nc2ccccc2c1C(=O)NC(c1ccccc1F)C1CC1 (configuration not stated) | 5.01 nM | –
O=C(NC(CO)c1ccccc1)c1cc(-c2ccccc2)nc2ccccc12 (configuration not stated) | 200 nM | –
O=C(NC(CCO)c1ccccc1)c1cc(-c2ccccc2)nc2ccccc12 (configuration not stated) | 398 nM | –
CCCCCCc1c(-c2ccccc2)nc2ccccc2c1C(=O)NC(CC)c1ccccc1 (configuration not stated) | 50.1 nM | –
CC(C)C(NC(=O)c1cc(-c2ccccc2)nc2ccccc12)c1ccccc1 (configuration not stated) | 79.4 nM | –
CCC(NC(=O)c1c(OC)c(-c2ccccc2)nc2ccccc12)c1ccccc1 (configuration not stated) | 6.31 nM | –

Biological target: T2, Neuromedin-K receptor (Homo sapiens) (UniProt P29371)
T2 sequence (whole entry): T1 sequence (P29371 whole entry)
Assay: Antagonist activity against human NK3 receptor expressed in CHO cells assessed as inhibition of senktide-induced increase of intracellular calcium level at 50 uM after 10 mins by fluorescent plate-reader analysis relative to control
Type: functional, cell-based
Details: not given
Method in brief: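 hNK3R-expressing CHO cells were preincubated 10 min with test compound at 50 μM. The calcium response to 200 nM senktide was then measured and expressed as percent inhibition versus the senktide response without antagonist.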

Structure (SMILES) | inhibition
CC(NC(=O)c1cc(-c2ccccc2)nc2ccccc12)c1ccccc1 (configuration not stated) | 61%
CCOC(=O)c1nn(C)c2c1CN(C(=O)c1cc(-c3ccccc3)nc3ccccc13)CC2 | 8%
Cc1ccc(-c2cc(C(=O)NCc3ccc(F)cc3)c3ccccc3n2)cc1 | 7%
c1ccc(CNc2nccc3[nH]c(-c4ccccc4)nc23)cc1 | 42%
Cc1ccc(CNC(=O)c2cc(-c3ccccc3)nc3ccccc23)cc1 | 21%
Cc1nc(-c2ccncc2)n2c1CN(C(=O)C1Cc3ccccc3O1)CC2 (configuration not stated) | 6%
O=C(NCc1ccccn1)c1cc(-c2ccccc2)nc2ccccc12 | 17%
Cc1ccc(-c2cc(C(=O)NC(C)c3ccccc3)c3ccccc3n2)c(C)c1 (configuration not stated) | 18%
COc1cccc(-c2nc3c(NCc4ccncc4)nccc3[nH]2)c1F | 39%
CCC(NC(=O)c1cc(-c2ccccc2)nc2ccccc12)c1ccccn1 (configuration not stated) | 82%
O=C(NCc1ccc(Cl)cc1)c1cc(-c2ccccc2Cl)nc2ccccc12 | 14%
Cc1ccc(-c2cc(C(=O)NCCc3ccccc3)c3ccccc3n2)cc1 | 17%
O=C(NCc1ccc(Cl)cc1)c1cc(-c2ccc(Cl)cc2)nc2ccccc12 | 13%
Cc1ccc(CNC(=O)c2cc(-c3ccc(C)cc3C)nc3ccccc23)cc1 | 9%
CCCN1N=C(C(=O)NC(C)c2ccccc2)C2CN(CC)CCC21 (configuration not stated) | 6%
Cc1cccc(-c2nc3c(NCc4ccccc4)nccc3[nH]2)c1 | 40%
COc1ccc(-c2cc(C(=O)NC(C)c3ccccn3)c3ccccc3n2)cc1OC (configuration not stated) | 16%
O=C(NCc1ccccc1)c1cc(-c2ccccc2)nc2ccccc12 | 30%
O=C(NCCc1ccccc1)c1cc(-c2ccccc2)nc2ccccc12 | 54%

Biological target: T1, Neuromedin-K receptor
Assay: Antagonist activity against human NK3 receptor expressed in HEK293 cells assessed as inhibition of MePhe7-NKB-induced increase of intracellular calcium level by fluorescent plate-reader analysis
Type: functional, cell-based
Details: in the assay text read “CHO cells” for “HEK293 cells”
Method in brief: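 Calcium responses to 50 nM MePhe7-NKB were measured across increasing antagonist concentrations, and IC50 was derived from the concentration-response curve.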

Structure (SMILES) | IC50
CC(NC(=O)c1cc(-c2ccccc2)nc2ccccc12)c1ccccc1 (configuration not stated) | 9900 nM
CCC(NC(=O)c1cc(-c2ccccc2)nc2ccccc12)c1ccccn1 (configuration not stated) | 1400 nM

Biological target: T2, Neuromedin-K receptor (Homo sapiens)
Assay: not given
Details: CHO

Structure (SMILES) | Ks
CC(=O)N(C)C1(c2ccccc2)CCN(CCC[C@]2(c3ccc(Cl)c(Cl)c3)CCCN(C(=O)c3ccccc3)C2)CC1 | 1 nM
